The results in this text go back to article PMC4624502 (Experimental eye research, 2015).

Assay [1] concerns the target T1, zebrafish IRBP module 1 (z1) (Danio rerio, UniProt F1Q9N9).
T1 sequence (F1Q9N9 22-330): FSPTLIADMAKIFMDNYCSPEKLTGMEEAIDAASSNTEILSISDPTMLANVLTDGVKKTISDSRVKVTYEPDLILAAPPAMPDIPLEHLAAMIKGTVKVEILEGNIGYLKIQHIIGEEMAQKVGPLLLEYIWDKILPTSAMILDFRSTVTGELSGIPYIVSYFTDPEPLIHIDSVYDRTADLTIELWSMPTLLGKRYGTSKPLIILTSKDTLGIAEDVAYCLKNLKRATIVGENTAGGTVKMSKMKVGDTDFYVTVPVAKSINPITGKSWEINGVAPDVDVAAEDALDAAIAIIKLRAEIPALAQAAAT
Description: X-ray crystal structure, […] Å. The class given is binding. Particulars: oleic acid in hydrophobic pocket of domain A; pH 7.5, PEG 8000.

For assay [2], the target named is T2, zIRBP (zebrafish IRBP, gene II product, full-length two-module) (Danio rerio, UniProt F1Q9N9).
T2 sequence (F1Q9N9 22-615): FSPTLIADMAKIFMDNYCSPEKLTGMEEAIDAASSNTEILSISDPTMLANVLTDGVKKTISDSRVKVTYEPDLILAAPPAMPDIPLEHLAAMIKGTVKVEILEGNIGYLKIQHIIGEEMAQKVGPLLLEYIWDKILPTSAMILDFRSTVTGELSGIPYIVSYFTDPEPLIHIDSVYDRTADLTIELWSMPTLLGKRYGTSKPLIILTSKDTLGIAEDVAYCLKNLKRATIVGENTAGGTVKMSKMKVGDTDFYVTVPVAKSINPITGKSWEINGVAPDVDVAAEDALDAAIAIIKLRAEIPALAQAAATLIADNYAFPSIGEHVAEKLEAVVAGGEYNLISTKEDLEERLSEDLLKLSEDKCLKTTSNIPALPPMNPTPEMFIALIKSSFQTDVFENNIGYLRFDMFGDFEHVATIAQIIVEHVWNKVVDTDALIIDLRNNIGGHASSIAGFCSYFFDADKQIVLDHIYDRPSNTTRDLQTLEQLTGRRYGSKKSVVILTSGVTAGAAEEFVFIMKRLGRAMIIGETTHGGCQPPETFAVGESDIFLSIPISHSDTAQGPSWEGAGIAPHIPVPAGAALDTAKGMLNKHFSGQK
Description: fluorescence titration, enhancement of retinol fluorescence. It is filed as binding. The essentials: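 Full-length zIRBP was expressed in E. coli BL21(DE3), His-trap purified, TEV-cleaved, and anion-exchange polished (>98% pure). Retinol in ethanol was added in 0.5 µL aliquots at 1 min intervals to 1 µM protein or to buffer (final alcohol ≤2%). Fluorescence was read at ex 330/em 480 nm with oleic acid at 0.0–0.112 µM. Kd came from a nonlinear least-squares one-site Hill fit.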

Regarding `CCCCCCCC/C=C\CCCCCCCC(=O)O` [oleic acid], the “X-ray crystal structure, 1.90 Å” value in assay [1] was “electron density for an extended oleic acid molecule in domain A”.

As for `CC1=C(/C=C/C(C)=C/C=C/C(C)=C/CO)C(C)(C)CCC1` [all-trans retinol], the Kd in assay [2] is 910 ± 50 nM.
